This note sets out measurements from publication PMC2741613 (Journal of the American Chemical Society, 2009).

The test system of test [1] is tyrosine phosphorylation of EGFR in PTP1B−/− mouse embryo fibroblast cells. Briefly: EGF-stimulated EGFR phosphorylation in cells. It counts as cell-based. The note with it: 2 hr, then EGF 2 ng/ml 10 min, relative to DMSO. The procedure, abridged:
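PTP1B−/− mouse embryo fibroblasts were given test compound for 2 hr, then EGF 2 ng/mL for 10 min. Lysis in HEPES pH 7.4 buffer with pervanadate, fluoride and protease inhibitors, cleared at 15,000 rpm for 10 min, protein by BCA. EGFR immunoprecipitated from 1 mg lysate (4 °C, 2 h; protein A/G 2 h). SDS-PAGE, anti-pTyr immunoblot, ECL detection.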

In a further test the target is PTPα (Homo sapiens, UniProt P18433). Briefly: PTP activity assay with pNPP, PTPα. It counts as biochemical. The procedure, abridged:
(§1)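 Reactions started by adding enzyme to mixtures with various pNPP and test-compound concentrations. Rates were fitted with an enzyme-kinetics model for Ki.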

The target in a further test is T1, Cdc14A (Homo sapiens, UniProt Q9UNH5).
T1 sequence (Q9UNH5 1-594): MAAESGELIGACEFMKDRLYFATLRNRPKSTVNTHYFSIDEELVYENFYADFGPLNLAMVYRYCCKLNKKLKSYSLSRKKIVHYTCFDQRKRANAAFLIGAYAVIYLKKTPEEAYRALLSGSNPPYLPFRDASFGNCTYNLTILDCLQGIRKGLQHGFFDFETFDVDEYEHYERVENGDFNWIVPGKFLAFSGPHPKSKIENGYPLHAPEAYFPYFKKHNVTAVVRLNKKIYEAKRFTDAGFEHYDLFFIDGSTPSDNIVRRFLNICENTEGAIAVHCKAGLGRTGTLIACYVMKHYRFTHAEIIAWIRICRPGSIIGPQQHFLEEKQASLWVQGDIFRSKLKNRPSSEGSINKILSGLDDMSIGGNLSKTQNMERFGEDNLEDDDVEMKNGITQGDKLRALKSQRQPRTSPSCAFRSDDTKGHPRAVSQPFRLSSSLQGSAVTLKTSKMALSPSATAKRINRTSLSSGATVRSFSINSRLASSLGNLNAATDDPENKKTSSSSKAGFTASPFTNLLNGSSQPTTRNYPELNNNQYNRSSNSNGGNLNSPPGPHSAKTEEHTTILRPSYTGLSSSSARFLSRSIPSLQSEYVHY
The test can be described thus: PTP activity assay with pNPP, Cdc14A. Type of test: biochemical. Summed up:
as §1

By Ki is commonly meant the dissociation constant of the complex between target and ligand, obtained from inhibition or displacement. Higher therefore signals lower affinity.

PTPα, sequence (P18433 20-802): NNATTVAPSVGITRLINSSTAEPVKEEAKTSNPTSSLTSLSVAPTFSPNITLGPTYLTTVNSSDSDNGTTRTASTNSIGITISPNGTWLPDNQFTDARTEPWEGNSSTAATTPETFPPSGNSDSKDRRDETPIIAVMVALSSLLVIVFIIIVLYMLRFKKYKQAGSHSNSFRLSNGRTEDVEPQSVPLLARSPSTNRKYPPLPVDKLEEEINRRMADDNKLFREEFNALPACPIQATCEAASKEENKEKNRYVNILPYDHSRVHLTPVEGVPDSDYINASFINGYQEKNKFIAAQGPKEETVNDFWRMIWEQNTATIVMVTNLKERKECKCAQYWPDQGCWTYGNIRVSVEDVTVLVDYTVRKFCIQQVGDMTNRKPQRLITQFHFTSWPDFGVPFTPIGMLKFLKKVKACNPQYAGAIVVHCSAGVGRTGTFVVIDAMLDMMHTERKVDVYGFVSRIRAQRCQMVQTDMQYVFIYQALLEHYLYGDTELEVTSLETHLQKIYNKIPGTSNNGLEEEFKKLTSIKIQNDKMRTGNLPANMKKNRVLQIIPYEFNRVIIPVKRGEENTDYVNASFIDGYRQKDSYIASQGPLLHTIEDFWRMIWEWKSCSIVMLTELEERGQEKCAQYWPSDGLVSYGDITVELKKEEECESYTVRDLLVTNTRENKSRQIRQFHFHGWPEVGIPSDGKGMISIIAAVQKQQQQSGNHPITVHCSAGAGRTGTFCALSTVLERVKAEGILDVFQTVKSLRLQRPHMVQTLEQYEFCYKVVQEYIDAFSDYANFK

For the molecule `CCc1ccc(C(=O)NCCCC[C@H](NC(=O)[C@H](Cc2ccc(C(F)(F)P(=O)(O)O)cc2)NC(=O)[C@H](Cc2ccccc2)NC(=O)CO[C@H]2C[C@@H](C)CC[C@@H]2C(C)C)C(N)=O)cc1` [Compound 8], the “increase in EGFR phosphorylation” value is recorded as roughly 2 fold in test [1] (5 nM) and 5.0 fold in test [1] (50 nM). Besides, the Ki at PTPα and on Cdc14A was greater than 1000 nM each time.
